Experiments:
Conditions in all cases: stereoisomer not certain
[1] = target: T1, OR2A1 (Homo sapiens) (UniProt Q8NGT9)
T1 sequence (whole entry): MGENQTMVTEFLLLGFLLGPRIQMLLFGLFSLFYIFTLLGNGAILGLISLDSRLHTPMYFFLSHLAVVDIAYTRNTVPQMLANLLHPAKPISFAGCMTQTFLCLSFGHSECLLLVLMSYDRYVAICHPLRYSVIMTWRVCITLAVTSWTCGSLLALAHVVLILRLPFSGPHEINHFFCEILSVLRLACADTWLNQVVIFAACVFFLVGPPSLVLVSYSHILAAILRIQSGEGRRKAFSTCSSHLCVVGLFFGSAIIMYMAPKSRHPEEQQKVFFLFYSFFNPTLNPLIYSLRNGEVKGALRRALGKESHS
Procedure, shortened: (§1)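 Transient luciferase assays in mammalian cell lines were common, though methods varied by source. The values come from published papers and their supplementary material, with extra details from the original authors when needed. Responsive refers to a measured signal the original authors judged statistically different from baseline, and non-responsive (inactive) to the remainder.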

[2] = tested on: OR2A1 S168C
Sequence of OR2A1 S168C (as listed by the source, stated change not applied): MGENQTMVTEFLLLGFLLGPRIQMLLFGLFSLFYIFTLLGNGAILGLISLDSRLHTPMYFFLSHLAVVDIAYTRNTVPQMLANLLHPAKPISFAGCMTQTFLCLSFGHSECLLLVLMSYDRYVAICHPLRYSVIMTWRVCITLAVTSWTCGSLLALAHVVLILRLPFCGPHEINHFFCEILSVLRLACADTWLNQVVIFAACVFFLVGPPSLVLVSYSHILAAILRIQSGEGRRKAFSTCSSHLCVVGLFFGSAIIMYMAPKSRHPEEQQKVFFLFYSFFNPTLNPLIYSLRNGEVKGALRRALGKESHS
Procedure, shortened: as §1

[3] = tested on: OR2A1 T73A R74C S168C
Procedure, shortened: as §1

[4] = target: OR2A12 (Homo sapiens) (UniProt Q8NGT7)
Sequence of OR2A12 (Homo sapiens) (Q8NGT7 whole entry): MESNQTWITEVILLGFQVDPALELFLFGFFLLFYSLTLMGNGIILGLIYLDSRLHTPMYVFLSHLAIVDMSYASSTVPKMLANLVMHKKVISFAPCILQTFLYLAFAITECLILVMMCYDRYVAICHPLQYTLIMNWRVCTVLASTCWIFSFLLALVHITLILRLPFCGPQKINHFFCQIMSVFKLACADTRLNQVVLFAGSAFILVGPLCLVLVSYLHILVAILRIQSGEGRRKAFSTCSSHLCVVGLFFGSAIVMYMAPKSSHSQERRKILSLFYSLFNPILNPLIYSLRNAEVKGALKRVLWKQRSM
Procedure, shortened: as §1

[5] = target: OR2A14 (Homo sapiens) (UniProt Q96R47)
Sequence of OR2A14 (Homo sapiens) (Q96R47 whole entry): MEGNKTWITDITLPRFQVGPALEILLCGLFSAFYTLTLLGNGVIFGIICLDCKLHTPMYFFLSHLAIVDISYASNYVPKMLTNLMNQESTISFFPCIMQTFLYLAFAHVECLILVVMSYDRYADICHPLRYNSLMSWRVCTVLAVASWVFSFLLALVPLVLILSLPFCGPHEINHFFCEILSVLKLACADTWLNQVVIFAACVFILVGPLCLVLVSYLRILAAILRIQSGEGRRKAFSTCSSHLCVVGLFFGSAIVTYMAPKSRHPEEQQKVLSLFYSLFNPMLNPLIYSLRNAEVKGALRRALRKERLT
Procedure, shortened: as §1

[6] = target: OR2A2 (Homo sapiens) (UniProt Q6IF42)
Sequence of OR2A2 (Homo sapiens) (Q6IF42 whole entry): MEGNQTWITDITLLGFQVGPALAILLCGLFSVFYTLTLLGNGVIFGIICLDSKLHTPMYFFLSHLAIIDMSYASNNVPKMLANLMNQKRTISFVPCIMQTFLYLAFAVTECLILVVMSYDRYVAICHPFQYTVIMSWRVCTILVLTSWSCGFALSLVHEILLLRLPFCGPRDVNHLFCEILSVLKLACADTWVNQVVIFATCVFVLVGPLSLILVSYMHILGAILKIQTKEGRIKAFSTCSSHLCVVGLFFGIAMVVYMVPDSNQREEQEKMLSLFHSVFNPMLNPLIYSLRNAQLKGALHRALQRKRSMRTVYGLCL
Procedure, shortened: as §1

[7] = target: OR2A25 (Homo sapiens) (UniProt A4D2G3)
Sequence of OR2A25 (Homo sapiens) (A4D2G3 whole entry): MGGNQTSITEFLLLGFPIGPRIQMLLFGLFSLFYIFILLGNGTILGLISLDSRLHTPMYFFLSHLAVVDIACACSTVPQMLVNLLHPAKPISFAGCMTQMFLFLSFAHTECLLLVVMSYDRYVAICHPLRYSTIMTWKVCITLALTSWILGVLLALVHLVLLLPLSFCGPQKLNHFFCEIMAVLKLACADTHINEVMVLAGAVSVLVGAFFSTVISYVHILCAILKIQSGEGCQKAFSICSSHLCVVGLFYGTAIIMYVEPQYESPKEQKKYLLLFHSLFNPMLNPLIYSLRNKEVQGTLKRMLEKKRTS
Procedure, shortened: as §1

[8] = tested on: OR2A2
Sequence of OR2A2 (as listed by the source): as the sequence (Q6IF42 whole entry) above, with F280L counted along it
Procedure, shortened: as §1

[9] = target: OR2A4 (Homo sapiens) (UniProt O95047)
Sequence of OR2A4 (Homo sapiens) (O95047 whole entry): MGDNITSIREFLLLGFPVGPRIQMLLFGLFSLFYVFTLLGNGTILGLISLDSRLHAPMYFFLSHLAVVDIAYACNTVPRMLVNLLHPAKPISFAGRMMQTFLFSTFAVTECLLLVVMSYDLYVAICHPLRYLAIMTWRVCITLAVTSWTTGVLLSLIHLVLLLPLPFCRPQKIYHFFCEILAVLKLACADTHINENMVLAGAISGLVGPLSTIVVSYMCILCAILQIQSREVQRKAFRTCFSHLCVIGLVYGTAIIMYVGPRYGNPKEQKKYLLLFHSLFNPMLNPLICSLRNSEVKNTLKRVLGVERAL
Procedure, shortened: as §1

[10] = target: OR2A5 (Homo sapiens) (UniProt Q96R48)
Sequence of OR2A5 (Homo sapiens) (Q96R48 whole entry): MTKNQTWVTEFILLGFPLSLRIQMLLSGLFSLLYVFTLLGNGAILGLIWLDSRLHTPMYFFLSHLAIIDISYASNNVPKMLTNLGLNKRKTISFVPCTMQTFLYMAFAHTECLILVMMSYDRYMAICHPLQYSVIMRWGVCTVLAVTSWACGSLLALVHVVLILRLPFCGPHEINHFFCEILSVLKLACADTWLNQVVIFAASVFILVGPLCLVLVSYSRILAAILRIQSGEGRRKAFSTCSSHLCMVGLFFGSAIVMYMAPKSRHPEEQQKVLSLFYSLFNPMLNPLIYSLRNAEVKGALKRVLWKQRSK
Procedure, shortened: as §1

Measured: odorant receptor agonist call

COc1ccc(C=O)cc1
inactive: [1]

Cc1cccc(C)c1
inactive: [1]

C=CCOC(=O)Cc1ccccc1
inactive: all assays above

Cc1c([N+](=O)[O-])c(C)c([N+](=O)[O-])c(C(C)(C)C)c1[N+](=O)[O-]
not listed: [2] | [3] | [8]
inactive: all other assays above
